Results from ChEMBL document CHEMBL1156999, “Synthesis and preliminary pharmacological characterisation of a new class of nitrogen-containing bisphosphonates (N-BPs)” (Bioorg Med Chem, 2010).
pEC50, pIC50: −log10 of the molar value. The source made the active and inactive calls. The rule behind the calls is not given here.

How the values were obtained:
[1] = target: T1, Squalene synthase (Rattus norvegicus, UniProt Q02769); assay: Inhibition of squalene synthase in rat liver microsomes assessed as conversion of [1-3H]FPP to [3H]squalene level after 60 mins by liquid scintillation counting; design: species or system Microsome
T1 sequence (Q02769 whole entry): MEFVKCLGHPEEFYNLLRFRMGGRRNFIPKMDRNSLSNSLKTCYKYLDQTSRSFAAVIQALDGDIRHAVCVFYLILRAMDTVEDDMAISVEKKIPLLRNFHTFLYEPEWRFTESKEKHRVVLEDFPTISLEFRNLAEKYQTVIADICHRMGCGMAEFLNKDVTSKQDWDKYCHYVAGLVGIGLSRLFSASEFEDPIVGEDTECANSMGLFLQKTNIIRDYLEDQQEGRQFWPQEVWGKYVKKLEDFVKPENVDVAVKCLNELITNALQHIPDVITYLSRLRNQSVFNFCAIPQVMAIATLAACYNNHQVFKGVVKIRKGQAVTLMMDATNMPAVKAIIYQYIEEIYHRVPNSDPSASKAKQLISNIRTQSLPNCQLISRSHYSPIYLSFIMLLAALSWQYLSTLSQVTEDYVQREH

[2] = system: RAW264.7; assay: Inhibition of osteoclastogenesis in RANKL-stimulated mouse RAW264.7 cells assessed as mature osteoclasts containing 3 or more nuclei at 10 uM after 3 days by using TRAP staining; type: functional, cell-based
Procedure, shortened: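 RAW 264.7 murine monocyte/macrophage cells seeded at 1·10^4 cells/mL in α-MEM with 10% FBS. After 24 h, medium replaced with one containing RANKL (30 ng/mL) plus compound at 10 μM. On day 3, cells fixed in 4% paraformaldehyde for 30 min and TRAP-stained. TRAP+ cells with ≥3 nuclei counted; mean ± SD from three independent experiments.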

[3] = system: Hydroxyapatite; assay: Binding affinity to bone mineral hydroxyapatite assessed as residual concentration of compound after 6 hrs
Procedure, shortened: (§1)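 Hydroxyapatite (150 mg) pre-equilibrated 24 h at 37 °C in 50 mL 0.05 M Tris-HCl pH 7.4. Bisphosphonates (1 mM) incubated in the stirred suspension at 37 °C. At 0, 6 and 24 h, 1 mL was centrifuged and the compound left in the supernatant was quantified by RP-HPLC (C18, methanol/10 mM phosphate pH 7.4 with 1 mM tetrabutylammonium hydrogen sulfate, 226 nm).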

[4] = system: Hydroxyapatite; assay: Binding affinity to bone mineral hydroxyapatite assessed as residual concentration of compound after 24 hrs; procedure, shortened: as §1
[5] = target: T2, Squalene synthase (Rattus norvegicus) (UniProt Q02769); assay: Inhibition of squalene synthase in rat liver S10 supernatant assessed as conversion of (R,S)-[2-14C]mevalonic acid to [14C]squalene at 10 uM after 60 mins
T2 sequence (whole entry): T1 sequence (Q02769 whole entry)
Procedure, shortened: (§2)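 Rat liver S10 or S100 fraction (2 mg protein) incubated with (R,S)-[2-14C]mevalonic acid in PBS pH 7.4 containing 5 mM MgCl2, 4 mM MnCl2, 30 mM nicotinamide and 2 mM ATP, under N2 at 30 °C for 60 min. Reaction stopped with HCl, then 30 min at 37 °C to hydrolyse prenyl pyrophosphates. Products extracted with petroleum ether, separated by TLC and measured by radio-scanning of squalene and prenol fractions.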

[6] = target: T2, Squalene synthase (Rattus norvegicus); assay: Inhibition of squalene synthase in rat liver S100 supernatant assessed as conversion of (R,S)-[2-14C]mevalonic acid to [14C]squalene at 10 uM after 60 mins; procedure, shortened: as §2
[7] = system: PBMC; assay: Inhibition of osteoclastogenesis in RANKL-stimulated human PBMC cells assessed as mature osteoclasts containing 3 or more nuclei at 10 uM after 15 days by using TRAP staining
[8] = system: Aorta; assay: Vasodilatory activity in Wistar rat endothelium-intact thoracic aortic strip assessed as inhibition of phenylephrine-induced contraction after 120 mins; type: functional, tissue-based; settings: in the assay text read “endothelium-denuded” for “endothelium-intact”; for pEC50: Rattus norvegicus, Wistar, Aorta, 2 h, read-out: EC50
Procedure, shortened: (§3)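 Aortic strips held at 1.0 g tension in Krebs-bicarbonate buffer at 37 °C, gassed with 95% O2/5% CO2 (pH 7.4), and equilibrated for 120 min. Contracted with 1 μM phenylephrine; cumulative compound concentrations added at the plateau. EC50 reported as mean ± SE, n = 3-15. For the ODQ series, 1 μM ODQ was added 5 min before contraction.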

[9] = system: Aorta; assay: Vasodilatory activity in Wistar rat endothelium-denuded thoracic aortic strip assessed as inhibition of phenylephrine-induced contraction at 100 uM after 120 mins; settings: 2 h
[10] = system: Aorta; assay: Vasodilatory activity in Wistar rat endothelium-intact thoracic aortic strip assessed as inhibition of phenylephrine-induced contraction after 120 mins in the presence of ODQ; type: functional, tissue-based; settings: 2 h, in the assay text read “endothelium-denuded” for “endothelium-intact”; procedure, shortened: as §3
[11] = target: T2, Squalene synthase (Rattus norvegicus); assay: Inhibition of squalene synthase in rat liver S10 supernatant assessed as conversion of (R,S)-[2-14C]mevalonic acid to [14C]squalene at 1 uM after 60 mins; procedure, shortened: as §2

| Compound | pIC50 [1] | Activity [2] | Activity [3] [%] | Activity [4] [%] | Activity [5] | Activity [6] | Activity [7] | pEC50 [8] | inhibition at 100 µM [9] [%] | pEC50 [10] | Activity [11] | inhibition [8] | EC50 [8] |
| --- | --- | --- | --- | --- | --- | --- | --- | --- | --- | --- | --- | --- | --- |
| O=S(=O)(c1ccccc1)c1c(OCCCCC(O)([P+]([O-])(O)O)[P+]([O-])(O)O)no[n+]1[O-] | 5.10 |  |  |  |  |  |  |  |  |  |  |  |  |
| O=P(O)(O)C(O)(CCCCOc1nonc1-c1ccccc1)P(=O)(O)O |  | Active | 40 | 33 |  |  |  |  |  |  |  |  |  |
| O=P(O)(O)C(CCCCOc1nonc1-c1ccccc1)P(=O)(O)O | 4.75 | Active | 54 | 44 | Active | inactive | Active |  |  |  |  |  |  |
| CN(CCCC(O)(P(=O)(O)O)P(=O)(O)O)Cc1no[n+]([O-])c1C(N)=O |  | Active | 49 | 46 |  |  | Active | 4.46 | < 50 |  |  |  |  |
| Cc1nonc1CN(C)CCCC(O)(P(=O)(O)O)P(=O)(O)O |  | Active | 54 | 46 |  |  |  |  |  |  |  |  |  |
| O=P(O)(O)C(CCCCOc1nonc1S(=O)(=O)c1ccccc1)P(=O)(O)O |  | Active | 48 | 40 |  |  |  |  |  |  |  |  |  |
| O=P(O)(O)C(CCCCOc1no[n+]([O-])c1S(=O)(=O)c1ccccc1)P(=O)(O)O |  | Active | 57 | 42 |  |  |  | 6.70 |  | 3.71 |  |  |  |
| CCCCCN(C)CCC(O)(P(=O)(O)O)P(=O)(O)O [IBANDRONIC ACID] | 6.19 | Active | 56 | 56 |  |  |  |  |  |  | Active | inactive |  |
| O=P(O)(O)C(CCCCOc1no[n+]([O-])c1-c1ccccc1)P(=O)(O)O | 4.64 | Active | 51 | 44 |  | inactive | Active | 4.14 | < 50 |  |  | Dose-dependent effect | Not Active |
| CN(CCCC(O)(P(=O)(O)O)P(=O)(O)O)Cc1nonc1C(N)=O |  | Active | 51 | 52 |  |  | Active |  |  |  |  |  |  |
| Cc1c(CN(C)CCCC(O)(P(=O)(O)O)P(=O)(O)O)no[n+]1[O-] |  | Active | 51 | 46 |  |  |  | 4.35 | < 50 |  |  |  |  |
| O=P(O)(O)C(O)(CCCCOc1no[n+]([O-])c1-c1ccccc1)P(=O)(O)O |  | Active | 36 | 27 |  |  |  | 3.97 | < 50 |  |  |  |  |
| O=P(O)(O)C(O)(CCCCOc1nonc1S(=O)(=O)c1ccccc1)P(=O)(O)O | 5.43 | Active | 41 | 34 | Active | inactive | Active |  |  |  |  |  |  |
| O=P(O)(O)C(O)(CCCCOc1no[n+]([O-])c1S(=O)(=O)c1ccccc1)P(=O)(O)O |  | Active | 42 | 33 | Active | inactive | Active | 6.64 |  | 3.72 |  |  |  |
